Source: PubChem BioAssay
An excerpt weighted towards active compounds, which were near 2.3% of everything screened.
OXTR agonist: activates the human oxytocin receptor; P30559; CHO-OTR cells, Fluo-8 calcium fluorescence; normalized: DMSO 0%, oxytocin 100%; activation, % at 3 µM; 320,000 compounds, 0.32% hits;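 active = activation above the mean of all tested compounds plus 3 SD, cutoff set per screening run, cut at about 20% in these data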;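 also: peak over basal fluorescence ratio from a 100 s FLIPR kinetic read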
Target sequence (P30559 whole entry, looked up): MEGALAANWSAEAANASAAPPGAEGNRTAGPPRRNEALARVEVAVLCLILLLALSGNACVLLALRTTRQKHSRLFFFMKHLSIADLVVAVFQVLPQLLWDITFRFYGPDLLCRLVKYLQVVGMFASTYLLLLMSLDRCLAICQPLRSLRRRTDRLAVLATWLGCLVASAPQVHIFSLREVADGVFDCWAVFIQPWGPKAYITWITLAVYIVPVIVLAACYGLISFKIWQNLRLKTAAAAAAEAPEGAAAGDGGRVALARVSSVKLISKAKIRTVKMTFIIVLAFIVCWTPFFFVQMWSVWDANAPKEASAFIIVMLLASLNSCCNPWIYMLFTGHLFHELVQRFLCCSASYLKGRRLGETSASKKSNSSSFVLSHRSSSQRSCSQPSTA
TAAR1 ag: agonists of human TAAR1 | CHO RD-HGA16 TAAR1, Fluo-8 calcium fluorescence; vehicle wells 0%, saturating PEA agonist 100% | AID 624467 | 360,000 compounds, 0.99% hits | Q96RJ0 | activation, % at 3 µM;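 active = activation above the mean activation of all test compounds in the run plus 3 SD, cut at about 38% in these data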
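test system = CHO RD-HGA16 cells carrying human TAAR1 plus Gα16 | schedule = 17-24 h seeding, 75 min 37 °C dye, 30 min RT | compound dosing = 3 µM single concentration | control set = DMSO and PEA EC100 | replicates = n 1 | signal = Fluo-8 fluorescence, 5 s baseline then 140 s kinetic read | measure = percent activation vs PEA EC100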
V1R ag counter: counter-screen for oxytocin receptor agonists: human V1a receptor agonists; P37288; CHO-V1R cells, Fluo-8 calcium fluorescence, agonist mode; 0% DMSO, 100% 3 nM vasopressin; activation, % at 3 µM; 320,000 compounds, 0.25% hits; AID 2797;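 active = activation above the mean activation of all tested compounds plus 3 SD, per screening run, cut at about 20% in these data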;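 also: signal is peak over basal fluorescence ratio across a 100 second FLIPR read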
TAAR1 antagonist: human TAAR1 antagonism; Q96RJ0; CHO RD-HGA16 TAAR1, Fluo-8 calcium fluorescence, antagonist; inhibition, % at 3 µM; 360,000 compounds, 1.5% hits;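 active = inhibition above a per-plate cutoff, the mean inhibition of test compounds on that plate plus 3 SD, cut at about 49% in these data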;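 also: 0% = DMSO plus EC80 beta-PEA response and 100% = DMSO alone without agonist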
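Test system: RD-HGA16 CHO cells with stable hTAAR1 and Gα16 / Probe or stimulus: EC80 β-phenethylamine stimulus / Times: seeding 17-24 h prior, 75-min 37 °C, 30-min RT dye loading / Detection: Fluo-8 calcium-sensitive fluorescence / Read-out basis: % inhibition scaled between DMSO and EC80 PEA controls / Repeats: singlicate, one well per test compound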
OXTR potentiator: potentiates the human oxytocin receptor response; P30559; CHO-OTR cells, Fluo-8 calcium fluorescence, potentiator mode; 0% = oxytocin EC15, 100% = EC100; activation, % at 3 µM; 320,000 compounds, 0.061% hits;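 active = activation above that plate's cutoff, the mean activation of tested compounds plus 3 SD, cut at about 6.6% in these data, passing the limit was not always enough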;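 also: 100% uses oxytocin at 75 nM as the full agonist control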
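Assay system: CHO-OTR cells, human receptor / Also added: oxytocin at about EC15, sub-maximal agonist stimulus / Dosing: single dose, 3.0 µM nominal final compound concentration / Incubation: 6 min pre-incubation, 100 s read / Technique: Fluo-8 calcium dye fluorescence / Read-out: % activation vs EC15 and EC100 oxytocin / Benchmarks: EC15 oxytocin low, 75 nM oxytocin high / Replicates: singlicate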
nonsel antag count: nonselective antagonism, TAAR1 counter-screen | shares compounds with TAAR1 antagonist | counterscreen cell line, calcium fluorescence, antagonist mode | inhibition, % at 3 µM | 2,400 compounds, 77% hits; in the data active = inhibition above about 22%;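 also: CHO-Ga16 host cells stimulated with ATP at an EC80 level; 0% = agonist EC80 plus vehicle and 100% = vehicle without agonist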
TAAR1 ant conf: confirmation of human TAAR1 antagonists. 2,400 compounds, 40% hits. TAAR1-expressing cells, fluorescence antagonist read-out. inhibition, % at 3 µM. shares compounds with TAAR1 antagonist; in the data active = inhibition above about 49%;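 also: CHO-Ga16 host cells challenged with agonist PEA near its EC80; 0% = agonist at EC80 plus vehicle and 100% = vehicle with no agonist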
Ga16 ag counter: nonselective Ga16 agonism, counter-screen; shares compounds with TAAR1 antagonist; Ga16-expressing cells, calcium fluorescence, agonist counterscreen; activation, % at 3 µM; 2,400 compounds, 18% hits; AID 651953; in the data active = activation above about 12%;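 also: 0% = vehicle wells and 100% = saturating stimulus response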
TAAR1 ag count: activates human TAAR1 in antagonist counter-screen; shares compounds with TAAR1 antagonist; hTAAR1 cell line, fluorescence activation, agonist mode; activation, % at 3 µM; 2,400 compounds, 2% hits; in the data active = activation above about 37%;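 also: CHO cells stably expressing TAAR1 with calcium dye readout; 0% = DMSO vehicle and 100% = full agonist response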
* = called active by the depositor; . = not tested or not shown.

SMILES	OXTR agonist	TAAR1 ag	V1R ag counter	TAAR1 antagonist	OXTR potentiator	nonsel antag count	TAAR1 ant conf	Ga16 ag counter	TAAR1 ag count
COc1ccc(-c2csc3ncnc(N4CCN(c5ccccc5OC)CC4)c23)cc1	-2.2	0.8	1.8	62.5*	-7.6	27.3*	41.4	4.7	10.4
COc1cccc(C=NNc2nc3ccccc3s2)c1OC	.	4.5	.	-2.3	.	.	.	.	.
CCOC(=O)C1CCCN(C(=O)c2ccc(OC)c(OC)c2)CC1 (stereo not given)	.	2.5	.	-19.6	.	.	.	.	.
COc1cccc(S(=O)(=O)N2C[C@H](O)COC[C@H]3O[C@@H](CC(=O)N4CCN(C)CC4)CC[C@@H]32)c1	.	0.8	.	-13.6	.	.	.	.	.
O=C(CC1(O)C(=O)N(C/C=C/c2ccccc2)c2ccccc21)c1ccccn1 (stereo not given)	7.5	15.6	5.8	-6.8	-10.7	.	.	.	.
Cc1ccc(NC(=O)CCc2ccccc2)cc1S(=O)(=O)N1CCOCC1	1.9	3.8	1.1	-3.0	-4.0	.	.	.	.
COc1c(F)c(F)c(C(=O)Nc2cccc(Cl)c2N2CCOCC2)c(F)c1F	-1.0	23.2	-0.1	72.4*	-1.8	17.2	31.5	6.5	19.2
COc1cc(-c2cc(C(=O)Nc3ccc(N4CCOCC4)cc3)c3ccccc3n2)cc(OC)c1OC	0.1	12.5	0.3	72.2*	-4.3	31.6*	50.7*	6.8	6.0
COc1ccc(CCNC(=O)c2ccc3c(c2)N(Cc2ccccc2)CCS3)cc1OC	-3.0	4.6	-0.8	80.1*	-5.2	39.5*	61.6*	5.8	3.0
O=C(COC(=O)c1ccc2c(c1)C(=O)N(CCc1ccccc1)C2=O)Nc1ccc(OC(F)F)cc1	0.2	13.1	2.8	15.4	-9.4	.	.	.	.
CCOC(=O)C1=C(C)Nc2ccccc2N=C1NC(=O)c1oc2ccccc2c1COC	-1.8	14.4	0.3	70.1*	-4.7	30.5*	46.0	6.1	7.1
CCN(CC)S(=O)(=O)c1cccc(NC(=O)COC(=O)/C=C/c2cccs2)c1	5.1	2.0	6.8	-6.0	-21.1	.	.	.	.
N#C/C(=C/c1ccc(N2CCCCCC2)o1)c1cccc(F)c1	2.7	8.7	1.0	17.0	-4.0	.	.	.	.
O=C(NCCc1ccccc1)C1(S(=O)(=O)c2ccc(Cl)cc2)CC1	-2.0	-0.3	-0.7	-5.7	-8.5	.	.	.	.
Cc1cc(C(=O)COC(=O)C2=COCCO2)c(C)n1-c1ccc2c(c1)OCO2	1.5	4.4	2.6	14.8	-15.4	.	.	.	.
CCN1C(=O)N[C@@H](c2cccc(C(F)(F)F)c2)C(C(=O)OC)=C1C	-2.5	8.8	-0.3	1.0	-11.0	.	.	.	.
COc1ccc(C(=O)Nc2ccc3c(c2)CCCN3C(=O)c2cccs2)c(OC)c1	0.6	6.9	4.2	54.7*	-7.3	25.9*	40.5	4.9	1.0
COc1ccc(OC)c(NC(=O)C2CCCN(S(=O)(=O)c3cccc4cccnc34)C2)c1 (stereo not given)	-2.1	11.6	1.1	60.4*	3.5	23.5*	39.6	8.7	6.7
O=C(N/N=C/C=C/c1ccco1)c1ccccc1Cl	-1.3	0.7	-0.2	-0.2	-16.7	.	.	.	.
COc1ccc(Cl)cc1NC(=O)CN(C)C(=O)c1cn(-c2ccccc2)nc1-c1cccnc1	-1.1	12.5	1.9	57.9*	-10.4	32.7*	46.5	7.0	5.0
CCOC(=O)C(C#N)(Cc1ccc2ccccc2n1)Cc1ccc2ccccc2n1	.	10.9	.	64.5*	.	29.6*	44.1	8.3	4.9
N#Cc1ccccc1S(=O)(=O)N1CCN(CC(=O)Nc2ccccc2C(=O)NC2CC2)CC1	-1.4	14.1	1.0	56.2*	-2.3	24.3*	46.9	8.1	9.9
Cc1ccc(-c2cc(C(=O)N3CCN(c4ccccc4O)CC3)c3ccccc3n2)cc1	0.1	6.7	-1.1	62.4*	-3.3	35.8*	43.6	6.1	1.7
O=C(NC1CCSC1=O)c1ccc(Cl)cc1 (stereo not given)	0.6	.	-0.7	.	-8.8	.	.	.	.
